Measured values taken from ChEMBL document CHEMBL2057200, “Design and synthesis of potent antagonists containing rigid spirocyclic privileged structures for the CGRP receptor” (Bioorg Med Chem Lett, 2012).
pEC50, pIC50: −log10 of the molar value.

Tests used:
[1] = target: T1, Calcitonin gene-related peptide type 1 receptor (Homo sapiens, UniProt O60894+Q16602); experiment: Displacement of [125I]CGRP from CGRP receptor in human SK-N-MC cells; format: cell-based
Method in brief: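 Radioligand competition binding in human neuroblastoma SK-N-MC cells, which endogenously express CGRP receptor of identical sequence to the cloned human receptor. IC50 determined from compound competition for the radioligand.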

[2] = target: T1, Calcitonin gene-related peptide type 1 receptor; experiment: Antagonist activity at CGRP receptor in human SK-N-MC cells assessed as inhibition of CGRP-stimulated formation of cyclic AMP; format: functional, cell-based
[3] = Inhibition of CGRP-induced dilation in potassium chloride pre-contracted ex vivo migraine model of human intracranial artery rings
[4] = target: cytochrome P450 (isoform not stated) (Homo sapiens, UniProt P04798+P05177+P05181+P08684+P10632+P10635+P11509+P11712+P13584+P20813+P20815+P20853+P24462+P24903+P33260+P33261+P51589+P78329+P98187+Q02928+Q08477+Q16678+Q16696+Q5TCH4+Q6VVX0+Q7Z449+Q8TAV3+Q96SQ9+Q9HB55); experiment: Inhibition of cytochrome P450; format: ADME
Cytochrome P450 3A4 = Cytochrome P450 3A4 (Homo sapiens, UniProt P08684); experiment: Inhibition of CYP3A4; format: ADME
[5] = Metabolic stability of the compound in human liver microsomes assessed as compound remaining at 3 uM after 10 mins; format: ADME, Microsome; conditions: read-out: Stability
[6] = Metabolic stability of the compound in rat liver microsomes assessed as compound remaining at 3 uM after 10 mins; format: ADME, Microsome; conditions: read-out: Stability
Cytochrome P450 1A2 = target: T2, Cytochrome P450 1A2 (Homo sapiens, UniProt P05177); experiment: Inhibition of recombinant CYP1A2; format: ADME
T2 sequence (P05177 whole entry): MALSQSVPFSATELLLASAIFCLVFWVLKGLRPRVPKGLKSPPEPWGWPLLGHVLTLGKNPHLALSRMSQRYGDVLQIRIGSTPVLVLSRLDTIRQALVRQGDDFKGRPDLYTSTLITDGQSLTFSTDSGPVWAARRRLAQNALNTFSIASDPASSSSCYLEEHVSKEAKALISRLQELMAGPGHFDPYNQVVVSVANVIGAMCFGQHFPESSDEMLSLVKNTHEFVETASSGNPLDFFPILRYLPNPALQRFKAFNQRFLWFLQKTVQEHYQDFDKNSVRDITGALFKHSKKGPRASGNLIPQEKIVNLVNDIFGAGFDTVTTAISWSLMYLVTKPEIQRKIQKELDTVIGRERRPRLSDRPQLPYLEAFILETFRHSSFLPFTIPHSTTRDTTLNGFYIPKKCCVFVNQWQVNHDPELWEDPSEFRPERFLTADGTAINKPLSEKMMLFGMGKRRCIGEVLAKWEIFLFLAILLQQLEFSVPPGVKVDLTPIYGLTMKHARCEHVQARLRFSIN

Cytochrome P450 2C9 = Cytochrome P450 2C9 (Homo sapiens, UniProt P11712); experiment: Inhibition of recombinant CYP2C9; format: ADME
Cytochrome P450 2C19 = Cytochrome P450 2C19 (Homo sapiens, UniProt P33261); experiment: Inhibition of recombinant CYP2C19; format: ADME
Cytochrome P450 2C19, sequence (P33261 whole entry): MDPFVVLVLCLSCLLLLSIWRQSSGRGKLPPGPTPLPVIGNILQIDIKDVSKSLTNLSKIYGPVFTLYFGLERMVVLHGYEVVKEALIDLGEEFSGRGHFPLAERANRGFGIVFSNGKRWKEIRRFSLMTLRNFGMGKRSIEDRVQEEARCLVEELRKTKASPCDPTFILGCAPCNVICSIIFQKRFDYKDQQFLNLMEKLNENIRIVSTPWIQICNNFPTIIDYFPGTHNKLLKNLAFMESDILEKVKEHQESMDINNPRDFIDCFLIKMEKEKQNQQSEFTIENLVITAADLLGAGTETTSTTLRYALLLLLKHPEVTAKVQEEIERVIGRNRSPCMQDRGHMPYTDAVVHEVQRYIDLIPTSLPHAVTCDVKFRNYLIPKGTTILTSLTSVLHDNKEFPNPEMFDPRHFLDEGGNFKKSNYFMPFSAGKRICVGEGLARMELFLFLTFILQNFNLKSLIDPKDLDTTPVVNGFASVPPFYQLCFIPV

Cytochrome P450 3A4, sequence (P08684 whole entry): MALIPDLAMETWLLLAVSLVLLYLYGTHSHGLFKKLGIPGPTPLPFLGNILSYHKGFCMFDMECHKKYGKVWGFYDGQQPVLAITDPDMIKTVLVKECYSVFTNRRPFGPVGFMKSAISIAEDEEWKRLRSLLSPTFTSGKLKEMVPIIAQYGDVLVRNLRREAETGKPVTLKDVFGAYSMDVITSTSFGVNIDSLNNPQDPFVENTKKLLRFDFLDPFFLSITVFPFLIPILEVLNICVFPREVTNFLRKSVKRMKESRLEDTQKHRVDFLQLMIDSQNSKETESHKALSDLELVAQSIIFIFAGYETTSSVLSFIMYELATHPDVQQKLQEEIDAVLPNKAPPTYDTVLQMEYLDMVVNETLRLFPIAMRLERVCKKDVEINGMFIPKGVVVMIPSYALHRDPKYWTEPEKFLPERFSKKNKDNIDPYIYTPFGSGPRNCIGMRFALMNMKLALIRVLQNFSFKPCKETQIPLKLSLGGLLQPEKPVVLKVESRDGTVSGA
T1 sequence (Q16602 whole entry, one chain of several): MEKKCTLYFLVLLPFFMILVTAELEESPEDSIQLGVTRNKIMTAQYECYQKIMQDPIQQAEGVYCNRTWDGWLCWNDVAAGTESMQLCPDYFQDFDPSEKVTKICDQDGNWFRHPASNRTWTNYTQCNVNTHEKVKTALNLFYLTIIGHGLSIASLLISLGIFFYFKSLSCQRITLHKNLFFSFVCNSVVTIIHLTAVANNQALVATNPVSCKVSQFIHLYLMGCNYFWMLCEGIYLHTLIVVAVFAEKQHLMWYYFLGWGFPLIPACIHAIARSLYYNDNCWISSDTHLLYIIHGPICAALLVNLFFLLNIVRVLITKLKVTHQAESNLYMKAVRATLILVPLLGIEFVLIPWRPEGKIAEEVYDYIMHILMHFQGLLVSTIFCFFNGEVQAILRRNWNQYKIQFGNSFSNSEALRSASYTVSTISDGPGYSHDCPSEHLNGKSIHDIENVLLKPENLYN
Cytochrome P450 2C9, sequence (P11712 whole entry): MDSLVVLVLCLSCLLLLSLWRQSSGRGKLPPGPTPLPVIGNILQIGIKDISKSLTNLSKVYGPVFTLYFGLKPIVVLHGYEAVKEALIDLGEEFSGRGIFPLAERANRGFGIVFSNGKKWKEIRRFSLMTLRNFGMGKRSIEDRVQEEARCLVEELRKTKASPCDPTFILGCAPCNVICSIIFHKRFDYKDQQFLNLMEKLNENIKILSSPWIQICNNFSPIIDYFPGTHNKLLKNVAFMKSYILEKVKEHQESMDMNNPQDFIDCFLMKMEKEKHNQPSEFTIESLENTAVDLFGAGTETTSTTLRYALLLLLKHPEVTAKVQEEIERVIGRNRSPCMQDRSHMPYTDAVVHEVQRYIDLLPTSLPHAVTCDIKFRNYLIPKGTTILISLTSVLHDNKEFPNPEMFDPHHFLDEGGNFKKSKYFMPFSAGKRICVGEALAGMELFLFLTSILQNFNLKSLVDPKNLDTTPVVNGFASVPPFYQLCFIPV

Structure (SMILES)	pIC50 [1]	pEC50 [2]	further results
O=C(N[C@H](Cc1csc2ccccc12)C(=O)N1CCC(N2CCCCC2)CC1)N1CCC(n2c(=O)[nH]c3ccccc32)CC1	8.05		
O=C(N[C@H](Cc1csc2ccccc12)C(=O)N1CCC(C2CCNCC2)CC1)N1CCC(n2c(=O)[nH]c3ccccc32)CC1	8.40		
O=C(N[C@H](Cc1csc2ccccc12)C(=O)N1CCC(N2CCCCC2)CC1)N1CCC2(CC1)C(=O)Nc1ccccc12	6.77		
O=C1CC2(CCN(C(=O)N[C@H](Cc3csc4ccccc34)C(=O)N3CCC(N4CCCCC4)CC3)CC2)c2ccccc2N1	7.64	7.92	
O=C1Cc2ccccc2C2(CCN(C(=O)N[C@H](Cc3csc4ccccc34)C(=O)N3CCC(N4CCCCC4)CC3)CC2)N1	7.54	7.82	
O=C1NCC2(CCN(C(=O)N[C@H](Cc3csc4ccccc34)C(=O)N3CCC(N4CCCCC4)CC3)CC2)c2ccccc21	6.82	6.89	
CN1c2ccccc2C(=O)NC12CCN(C(=O)N[C@H](Cc1csc3ccccc13)C(=O)N1CCC(N3CCCCC3)CC1)CC2	6.07		
O=C(N[C@H](Cc1csc2ccccc12)C(=O)N1CCC(N2CCCCC2)CC1)N1CCC2(CC1)N=C(c1ccccc1)NC2=O	7.70	7.89	pEC50 [3]: 7.20; pIC50 [4]: < 4.40; pIC50 (Cytochrome P450 3A4): > 6.00
O=C(N[C@H](Cc1csc2ccccc12)C(=O)N1CCC(N2CCCCC2)CC1)N1CCC2(CC1)C(=O)NCN2c1ccccc1	6.48		
O=C(N[C@H](Cc1csc2ccccc12)C(=O)N1CCC(N2CCCCC2)CC1)N1CCC2(CC1)N=C(C1CCCCC1)NC2=O	5.07		
O=C(N[C@H](Cc1csc2ccccc12)C(=O)N1CCC(N2CCCCC2)CC1)N1CCC2(CC1)N=C(c1ccncc1)NC2=O	5.85		
O=C(N[C@H](Cc1csc2ccccc12)C(=O)N1CCC(N2CCCCC2)CC1)N1CCC2(CC1)N=C(c1cccnc1)NC2=O	6.68		
O=C1Nc2ccccc2C2(CCN(C(=O)N[C@H](Cc3csc4ccccc34)C(=O)N3CCC(N4CCCCC4)CC3)CC2)O1	7.70	7.51	pEC50 [3]: 7.72; pIC50 [4]: < 4.40; pIC50 (Cytochrome P450 3A4): > 6.00
O=C1Nc2ccccc2C2(CCN(C(=O)N[C@H](Cc3csc4ccccc34)C(=O)N3CCC(N4CCCCC4)CC3)CC2)N1	8.30	8.52	pEC50 [3]: 7.49; pIC50 (Cytochrome P450 3A4): 7.00; remaining at 10 min, 3 µM [5]: 82%; remaining at 10 min, 3 µM [6]: 100%; pIC50 (Cytochrome P450 1A2): < 4.40; pIC50 (Cytochrome P450 2C9): < 4.40; pIC50 (Cytochrome P450 2C19): < 4.40
O=C(N[C@H](Cc1csc2ccccc12)C(=O)N1CCC(N2CCCCC2)CC1)N1CCC(N2Cc3ccccc3NC2=O)CC1	8.52		
